In ChEMBL document CHEMBL4402517, “Rational modification of Mannich base-type derivatives as novel antichagasic compounds: Synthesis, in vitro and in vivo evaluation” (Bioorg Med Chem, 2019):
Active and inactive are the calls of the source. The rule behind the calls is not given here.

How the values were obtained:
Trypanosoma cruzi [1] = assay: Antitrypanosomal activity against Trypanosoma cruzi MHOM/Pe/2011/Arequipa;DTU 5 epimastigote assessed as effect on D-lactate excretion at IC50 after 72 hrs by H NMR method relative to control; type: functional, organism-based
Method in brief: (§1)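 Cells were spun at 800 × g for 10 min and culture supernatants analysed by 1H NMR. Catabolite peaks were expressed as % variation versus untreated parasites.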

Trypanosoma cruzi [2] = assay: (§2) Antitrypanosomal activity against Trypanosoma cruzi MHOM/Pe/2011/Arequipa;DTU 5 bloodstream trypomastigote infected in BALB/c mouse assessed as parasite-free muscle in acute phase at 20 mg/kg/day, po administered for 5 consecutive days starting from day 8 post infection followed by cyclophosphamide induced immunosuppression on day 80 post infection measured after day 100 post infection by PCR method relative to control; type: functional
Method in brief: (§3)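 Female BALB/c mice (10–12 weeks, three per group) were infected i.p. with 5 × 10^5 Arequipa bloodstream trypomastigotes. Dosing was oral, 20 mg/kg/day for 5 days, as a suspension in 5% DMSO/0.5% HPMC. Cyclophosphamide 200 mg/kg i.p. was given at day 80 pi. At necropsy (day 100) tissues were tested by PCR on the splice leader region (primers TC/TC1, 300 bp). Scored as x/3 mice positive.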

Trypanosoma cruzi [3] = assay: as §2, with “bone marrow” for “muscle”; type: functional; method in brief: as §3
Trypanosoma cruzi [4] = assay: Trypanocidal activity against Trypanosoma cruzi trypomastigote form infected in African green monkey Vero cells measured after 48 hrs by resazurin dye based assay; type: functional, organism-based
[5] = (§4) Toxicity in BALB/c mouse infected with Trypanosoma cruzi MHOM/Pe/2011/Arequipa;DTU 5 bloodstream trypomastigote assessed as decrease in serum urea level in acute phase at 20 mg/kg/day, po administered for 5 consecutive days starting from day 8 post infection and measured at day 14 post infection by biochemical analysis relative to control; type: organism-based; parameters: scale not given: the % may be the effect or the level left; settings: in vivo
Method in brief: (§5)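 Female BALB/c mice (10–12 weeks, 14–20 g; groups of three) were infected i.p. with 5 × 10^5 Arequipa bloodstream trypomastigotes. Dosing was oral at 20 mg/kg/day for 5 days, from day 8 pi (acute) or day 70 pi (chronic), as a 2 mg/ml suspension in 5% DMSO/0.5% HPMC; controls received vehicle. Cyclophosphamide 200 mg/kg i.p. was given at day 80 pi. Serum was collected 2 days post-treatment and at necropsy by cardiac puncture and compared with infected untreated controls.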

Trypanosoma cruzi [6] = assay: Antitrypanosomal activity against Trypanosoma cruzi IRHOD/CO/2008/SN3;DTU 1 epimastigotes measured after 72 hrs by Neubauer hemocytometer; type: functional, organism-based; settings: IRHOD/CO/2008/SN3;DTU 1, 72 h
[7] = (§6) Toxicity in BALB/c mouse infected with Trypanosoma cruzi MHOM/Pe/2011/Arequipa;DTU 5 bloodstream trypomastigote assessed as change in serum alanine aminotransferase level in chronic phase at 20 mg/kg/day, po administered for 5 consecutive days starting from day 70 post infection measured on day 100 post infection relative to control; type: organism-based; settings: in vivo; method in brief: as §5
Trypanosoma cruzi [8] = assay: as §2, with “as parasite-free bone marrow in chronic” for “as parasite-free muscle in acute”, “marrow in chronic phase at” for “muscle in acute phase at”, “from day 70 post infection” for “from day 8 post infection”; type: functional; method in brief: as §3
Trypanosoma cruzi [9] = assay: Antitrypanosomal activity against Trypanosoma cruzi MHOM/Pe/2011/Arequipa;DTU 5 bloodstream trypomastigotes infected in BALB/c mouse assessed as reduction in serum Ig-G level in acute phase at 20 mg/kg/day, po administered for 5 consecutive days starting from day 8 post infection followed by cyclophosphamide induced immunosuppression on day 80 post infection and measured at day 100 post infection by ELISA; type: functional, organism-based
Method in brief: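 Sera came from infected BALB/c mice (three per group) dosed orally at 20 mg/kg/day for 5 days. Sampling points: 2 days after treatment, the day before immunosuppression (acute only) and necropsy day. Anti-T. cruzi IgG was measured by indirect ELISA using parasite Fe-SOD as antigen, read as OD at 492 nm.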

[10] = Selectivity index, ratio of IC50 for African green monkey Vero cells to IC50 for Trypanosoma cruzi MHOM/Pe/2011/Arequipa; DTU 5 trypomastigote forms; type: toxicity; settings: read-out: Selectivity Index
Method in brief: (§7)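 Bloodstream trypomastigotes were taken from BALB/c mice by cardiac puncture and diluted in RPMI with 10% FBS at 2 × 10^6/mL. They were incubated with 3.1–50.0 µM for 24 h at 37 °C in 5% CO2 and counted in a Neubauer chamber. Triplicate, at least three experiments; nonlinear regression.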

[11] = as §4, with “increase” for “decrease”, “alanine aminotransferase” for “urea”; type: organism-based; settings: in vivo; method in brief: as §5
Trypanosoma cruzi [12] = assay: (§8) Antitrypanosomal activity against Trypanosoma cruzi MHOM/Pe/2011/Arequipa;DTU 5 bloodstream trypomastigotes infected in BALB/c mouse assessed as parasite-free stomach in chronic phase at 20 mg/kg/day, po administered for 5 consecutive days starting from day 70 post infection followed by cyclophosphamide induced immunosuppression on day 80 post infection measured after day 100 post infection by PCR method relative to control; type: functional; method in brief: as §3
Trypanosoma cruzi [13] = assay: as §8, with “trypomastigote” for “trypomastigotes”, “brain” for “stomach”; type: functional; method in brief: as §3
[14] = Selectivity index, ratio of IC50 for African green monkey Vero cells to IC50 for Trypanosoma cruzi IRHOD/CO/2008/SN3;DTU 1 trypomastigote forms; type: toxicity; settings: read-out: Selectivity Index; method in brief: as §7
[15] = as §4, with “lactate dehydrogenase” for “urea”, “mg/kg/day,po” for “mg/kg/day, po”; type: organism-based; parameters: scale not given: the % may be the effect or the level left; settings: in vivo; method in brief: as §5
Trypanosoma cruzi [16] = assay: Antitrypanosomal activity against Trypanosoma cruzi TINF/CH/1956/Tulahuen;DTU 6 amastigote forms measured after 72 hrs by Giemsa staining based assay; type: functional, organism-based; settings: TINF/CH/1956/Tulahuen;DTU 6, 72 h
Method in brief: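 Vero cells (1 × 10^4/well, on coverslips) left to adhere 24 h at 37 °C, 5% CO2, then infected with trypomastigotes at MOI 10:1 for 24 h. Free parasites were removed by three PBS washes. Compounds at 3.1, 6.25, 12.5, 25 and 50 µM were incubated 72 h, and amastigotes were counted after Giemsa staining. Triplicates, two separate experiments; IC50 by nonlinear regression.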

Trypanosoma cruzi [17] = assay: Antitrypanosomal activity against Trypanosoma cruzi MHOM/Pe/2011/Arequipa;DTU 5 epimastigote assessed as effect on ethanol excretion at IC50 after 72 hrs by H NMR method relative to control; type: functional, organism-based; method in brief: as §1
Trypanosoma cruzi [18] = assay: Antitrypanosomal activity against Trypanosoma cruzi MHOM/Pe/2011/Arequipa;DTU 5 epimastigote assessed as effect on acetate excretion at IC50 after 72 hrs by H NMR method relative to control; type: functional, organism-based; method in brief: as §1
Trypanosoma cruzi [19] = assay: Antitrypanosomal activity against Trypanosoma cruzi MHOM/Pe/2011/Arequipa;DTU 5 epimastigote assessed as inhibition of DNA and RNA levels at IC50 measured after 72 hrs by acridine orange staining based flow cytometry relative to control; type: functional; parameters: scale not given: the % may be the effect or the level left
Method in brief: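 They were stained with rhodamine 123 or acridine orange and analysed by flow cytometry. Index of variation = (TM−CM)/CM, from median fluorescence of treated (TM) and untreated (CM) parasites.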

[20] = as §6, with “decrease” for “change”, “creatine kinase muscle to brain ratio” for “alanine aminotransferase”; type: organism-based; parameters: scale not given: the % may be the effect or the level left; settings: in vivo; method in brief: as §5
Trypanosoma cruzi [21] = assay: as §8, with “trypomastigote” for “trypomastigotes”, “oesophagus” for “stomach”; type: functional; method in brief: as §3

Structure (SMILES)	Activity (Trypanosoma cruzi [1])	Activity (Trypanosoma cruzi [2]) [%]	Activity (Trypanosoma cruzi [3]) [%]	IC50 (Trypanosoma cruzi [4]) [µM]	Activity [5]	IC50 (Trypanosoma cruzi [6]) [µM]	Activity [7] [%]	Activity (Trypanosoma cruzi [8]) [%]	Activity (Trypanosoma cruzi [9])	selectivity ratio [10]	Activity [11] [%]	Activity (Trypanosoma cruzi [12]) [%]	Activity (Trypanosoma cruzi [13]) [%]	selectivity ratio [14]	Activity [15]	IC50 (Trypanosoma cruzi [16]) [µM]	Activity (Trypanosoma cruzi [17])	Activity (Trypanosoma cruzi [18])	Activity (Trypanosoma cruzi [19]) [%]	Activity [20]	also measured
O=C(CCN1CCN(c2ccc(C(F)(F)F)cc2)CC1)c1ccc(O)cc1	Active	13	13	9.4	<= 10%	12.6	> 10	50	Active	123	> 40	50	50	51	<= 20%	3.9	Active	Active	-4.2	<= 30%	Activity (Trypanosoma cruzi [21]): 50%
O=C(CCN1CCN(c2ccc(Cl)cc2)CC1)c1ccc(O)cc1	Active	50	50	6.8	<= 10%	12.1	> 10	63	Active	141	> 40	63	63	50.9	<= 20%	3	Active	Active	-5.1	<= 20%	Activity (Trypanosoma cruzi [21]): 63%
O=C(Cn1ccnc1[N+](=O)[O-])NCc1ccccc1 [BENZNIDAZOLE]	Active	25	25	4.1	<= 30%	15.3	> 10	38	Active	> 32.5	> 40	38	38	> 6	<= 10%	3.9	Active	Active	-4.7	<= 10%	Activity (Trypanosoma cruzi [21]): 38%
